According to ChEMBL document CHEMBL1649477, “Trypanothione reductase high-throughput screening campaign identifies novel classes of inhibitors with antiparasitic activity” (Antimicrob Agents Chemother, 2009):
Where “and” joins values, the source holds several entries; their conditions need not be identical. Equal entries are not always repeated.

Experiments:
Liver microsomes = assay: Intrinsic clearance in human liver microsomes assessed per mg of protein by liquid chromatography-mass spectrometry; assay type: ADME, Microsome
How it was run: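 Compound is incubated with human liver microsomes and NADPH, and parent loss is followed by LC-MS. Concentration versus time is fitted to exponential decay to give the first-order depletion rate constant. In vitro CLint and predicted hepatic extraction ratio are calculated from that constant.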

[1] = Dissociation constant, pKa of the compound; assay type: physicochemical
[2] = Distribution coefficient, log D of the compound at pH 7.4; assay type: physicochemical; conditions: octanol/water
[3] = Solubility of the compound at pH 2; assay type: physicochemical; conditions: buffer
[4] = Solubility of the compound at pH 6.5; assay type: physicochemical; conditions: buffer
Leishmania donovani = assay: Antiprotozoal activity against Leishmania donovani MHOM/ET/67/L82 amastigotes; assay type: functional, organism-based
Plasmodium falciparum = assay: Antiplasmodial activity against Plasmodium falciparum 3D7 erythrocytic stage; assay type: functional, organism-based
Trypanothione reductase [5] = target: T1, Trypanothione reductase (Trypanosoma cruzi, UniProt P28593); assay: Inhibition of Trypanosoma cruzi X10/1 trypanothione reductase assessed as inhibition of thionitrobenzoate formation by microplate reader analysis
T1 sequence (P28593 whole entry): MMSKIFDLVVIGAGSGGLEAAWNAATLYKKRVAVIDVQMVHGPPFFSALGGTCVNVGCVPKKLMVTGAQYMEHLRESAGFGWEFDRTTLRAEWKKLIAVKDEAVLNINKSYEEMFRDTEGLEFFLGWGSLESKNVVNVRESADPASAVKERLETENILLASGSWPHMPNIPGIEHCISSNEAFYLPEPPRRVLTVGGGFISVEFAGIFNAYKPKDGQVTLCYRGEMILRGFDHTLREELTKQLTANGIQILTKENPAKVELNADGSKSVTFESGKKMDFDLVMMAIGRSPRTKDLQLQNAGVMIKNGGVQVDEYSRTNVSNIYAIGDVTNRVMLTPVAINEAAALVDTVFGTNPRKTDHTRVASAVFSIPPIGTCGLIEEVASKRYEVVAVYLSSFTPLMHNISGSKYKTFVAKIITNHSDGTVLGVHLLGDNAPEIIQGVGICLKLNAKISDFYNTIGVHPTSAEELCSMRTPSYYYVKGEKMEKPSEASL
How it was run: (§1)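 Recombinant T. cruzi TR (Silvio X10/1) coupled to DTNB-driven trypanothione regeneration. Enzyme (20 mU/ml), 12 μM T[S]2 and 200 μM DTNB in pH 7.5 HEPES/EDTA/BSA/Tween 20 buffer are preincubated ≥15 min at room temperature with compound. The reaction is started with 300 μM NADPH. Final conditions are 6 μM T[S]2, 100 μM DTNB and 150 μM NADPH. TNB absorbance at 410 nm is read for 12.5 min. Titrations are run in triplicate.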

Trypanosoma cruzi = assay: Antiprotozoal activity against Trypanosoma cruzi Tulahuen C2C4 amastigotes; assay type: functional, organism-based
[6] = system: Trypanosoma brucei rhodesiense; assay: Antitrypanosomal activity against Trypanosoma brucei rhodesiense STIB900 bloodstream forms; assay type: functional, organism-based
[7] = Cytotoxicity against rat L6 cells; assay type: cell-based
Trypanothione reductase [8] = target: T1, Trypanothione reductase; assay: Inhibition of Trypanosoma cruzi trypanothione reductase assessed as inhibition of thionitrobenzoate formation by microplate reader analysis; how it was run: as §1
[9] = Cytotoxicity against human HT-29 cells; assay type: cell-based
[10] = target: Glutathione reductase (Homo sapiens); assay: Inhibition of human glutathione reductase

| Structure (SMILES) | IC50 (Leishmania donovani) | IC50 (Plasmodium falciparum) | IC50 (Trypanothione reductase [5]) | IC50 (Trypanosoma cruzi) | IC50 [6] | CC50 [7] | other results |
| --- | --- | --- | --- | --- | --- | --- | --- |
| CCc1ccc2c(C)nc(NC3=NC(C)(C)C=C(C)N3)nc2c1 |  |  |  |  |  |  | CL (Liver microsomes): 90 µL/min/mg; pKa [1]: 2.4; logD [2]: 0.7; solubility [3]: > 100 µM; solubility [4]: > 100 µM |
| CN1C2CCC1CC(=NOC(c1ccccc1)c1ccc(Cl)cc1)C2 (configuration not stated) | > 30 µM | 8 µM | 33 µM | 0.1 µM | 3 µM | 35 µM | CL (Liver microsomes): 31 µL/min/mg; pKa [1]: 8.34; logD [2]: 2.9; solubility [3]: > 100 µM; solubility [4]: > 100 µM |
| CSc1nncc(-c2ccccc2)n1 |  |  | > 100 µM |  |  |  |  |
| S=C(Nc1ccccc1)NC1CCN(Cc2ccccc2)CC1 |  |  |  |  |  |  | IC50 (Trypanothione reductase [8]): 33 µM |
| S=C(Nc1cccnc1)NC1CCN(Cc2ccccc2)CC1 | > 30 µM | 8.6 µM | 2 µM | > 30 µM | 15 µM | 90 µM | IC50 (Trypanothione reductase [8]): 1 µM and 3 µM |
| CN1/C(=C/C=C2\C=Nc3ccccc32)C=Cc2ccccc21 | 3 µM | 0.2 µM | 23 µM | 6 µM | 0.1 µM | 14 µM |  |
| CCCNC(=S)NC1CCN(Cc2ccccc2)CC1 |  |  |  |  |  |  | IC50 (Trypanothione reductase [8]): > 100 µM |
| O=C(Nc1cccnc1)NC1CCN(Cc2ccccc2)CC1 |  |  |  |  |  |  | IC50 (Trypanothione reductase [8]): > 100 µM |
| CCN1CCC(NC(=S)Nc2cccnc2)CC1 |  |  |  |  |  |  | IC50 (Trypanothione reductase [8]): > 100 µM |
| CSc1nncc(-c2cnc(SC)c3c2CCCC3)n1 |  |  | > 100 µM |  |  |  |  |
| CCc1ccc2c(C)nc(NC3=NC(C)(C)CC(C)=N3)nc2c1 |  |  | 32 µM |  |  |  | CL (Liver microsomes): 90 µL/min/mg; pKa [1]: 2; logD [2]: 3.6; solubility [3]: > 100 µM; solubility [4]: > 100 µM |
| CCOc1ccc2c(C)nc(NC3=NC(C)(C)CC(C)=N3)nc2c1 |  |  | 28 µM |  |  |  |  |
| Cc1cc(C)c2nc(Nc3nc(C)c(C)c(O)n3)nc(C)c2c1 |  |  | > 100 µM |  |  |  |  |
| Cc1cc(C)c2c(C)nc(Nc3nc(C)cc(C)n3)nc2c1 | 32 µM | 4 µM | > 100 µM | 8 µM | 27 µM | 11 µM |  |
| Cc1ccc2nc(Nc3nc(C)cc(C)n3)nc(C)c2c1 |  |  | > 100 µM |  |  |  |  |
| Cc1cc(C)c2nc(NC(=N)N)nc(C)c2c1 |  |  | > 100 µM |  |  |  |  |
| N=c1n(CCOc2ccccc2)c2ccccc2n1CCN1CCCCC1 | > 30 µM | 2 µM | 9 µM | 19 µM | 0.6 µM |  | CC50 [9]: 42 µM; IC50 [10]: > 100 µM |
| CC1=CC(C)(C)N=C(Nc2nc(C)c3cc(C)cc(C)c3n2)N1 | 14 µM | 2 µM | 17 µM | 6 µM | 1 µM | 10 µM |  |
| COc1nncc(-c2cnnc(SC)n2)n1 | 8 µM | 0.2 µM | 27 µM | 15 µM | 5 µM | 30 µM |  |
| Cc1nc(NC(=N)N)nc2ccccc12 | > 64 µM | 42 µM | > 100 µM | 38 µM | 39 µM | > 64 µM |  |
| Nc1nc(N)nc(Nc2ccc([As]3SCC(CO)S3)cc2)n1 (configuration not stated) [MELARSOPROL] |  |  |  |  | 0.017 µM |  |  |
